# What was measured:
# LNCaP = experiment: Cytotoxicity against human LNCAP cells after 24 hrs by MTT assay; type: functional, cell-based
# DU-145 = experiment: Cytotoxicity against human DU145 cells after 24 hrs by MTT assay; type: functional, cell-based; conditions: DU-145, 24 h
# Rattus norvegicus [1] = experiment: Anti-androgenic activity in citral-induced prostatic hyperplasia Sprague-Dawley rat model assessed as prostate weight at 10 mg/kg, po administered once daily coadministered with citral for 21 days measured 24 hrs last post dose (reference value: 100%); type: functional
# Summary of the method: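 Adult male Sprague-Dawley rats (250-280 g, n = 5), citral 100 mg/kg orally once daily for 28 days. From day 8, compound or flutamide at 10 mg/kg orally once daily for the remaining 21 days. Prostate weight is expressed relative to the citral group (100%). Prostates fixed in 10% formalin; 5 μ sections stained with H&E, examined by light microscopy.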
# Rattus norvegicus [2] = experiment: Toxicity in citral-induced prostatic hyperplasia Sprague-Dawley rat model assessed as effect on epididymis weight at 10 mg/kg, po administered once daily coadministered with citral for 21 days measured 24 hrs last post dose; type: organism-based; conditions: in vivo
# [3] = Cmax in Sprague-Dawley rat serum at 10 mg/kg, iv administered as single dose by LC-MS/MS analysis; type: ADME, organism-based; design: dose 10 mg/kg, route intravenous
# Summary of the method: (§1)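 Male Sprague Dawley rats (250 ± 25 g), fasted overnight (12-16 h), n = 3 per time point; single 10 mg/kg dose orally by feeding needle, or iv from DMSO solution. Serum, prostate and hypothalamus collected up to 48 h post oral dose; hypothalamus from three rats pooled. LC-MS/MS (MRM, phenacetin internal standard), linear 5-400 ng/mL; noncompartmental and compartmental analysis.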
# [4] = Half life in Sprague-Dawley rat serum at 10 mg/kg, iv administered as single dose by LC-MS/MS analysis; type: ADME, organism-based; summary of the method: as §1
# [5] = Cmax in Sprague-Dawley rat serum at 10 mg/kg, po administered as single dose by LC-MS/MS analysis; type: ADME, organism-based; design: dose 10 mg/kg, route oral; summary of the method: as §1
# [6] = Tmax in Sprague-Dawley rat serum at 10 mg/kg, po administered as single dose by LC-MS/MS analysis; type: ADME, organism-based; summary of the method: as §1
# [7] = AUClast in Sprague-Dawley rat serum at 10 mg/kg, po administered as single dose by LC-MS/MS analysis; type: ADME, organism-based; design: dose 10 mg/kg, route oral, time 0 - last; summary of the method: as §1
# [8] = Half life in Sprague-Dawley rat serum at 10 mg/kg, po administered as single dose by LC-MS/MS analysis; type: ADME, organism-based; summary of the method: as §1
# [9] = Clearance in Sprague-Dawley rat serum at 10 mg/kg, po administered as single dose by LC-MS/MS analysis; type: ADME, organism-based; summary of the method: as §1
# [10] = Oral bioavailability in Sprague-Dawley rat serum at 10 mg/kg administered as single dose by LC-MS/MS analysis; type: ADME, organism-based; summary of the method: as §1
# [11] = Cmax in Sprague-Dawley rat prostate at 10 mg/kg, po administered as single dose by LC-MS/MS analysis; type: ADME, organism-based, Prostate gland; design: dose 10 mg/kg, route oral; summary of the method: as §1
# [12] = Tmax in Sprague-Dawley rat prostate at 10 mg/kg, po administered as single dose by LC-MS/MS analysis; type: ADME, organism-based, Prostate gland; summary of the method: as §1
# [13] = Half life in Sprague-Dawley rat prostate at 10 mg/kg, po administered as single dose by LC-MS/MS analysis; type: ADME, organism-based, Prostate gland; summary of the method: as §1
# [14] = Clearance in Sprague-Dawley rat prostate at 10 mg/kg, po administered as single dose by LC-MS/MS analysis; type: ADME, organism-based, Prostate gland; conditions: in vivo; summary of the method: as §1
# [15] = Volume of distribution at steady state in Sprague-Dawley rat prostate at 10 mg/kg, po administered as single dose by LC-MS/MS analysis; type: ADME, organism-based, Prostate gland; conditions: in vivo; summary of the method: as §1
# [16] = Ratio of drug level in prostate to serum in Sprague-Dawley rat at 10 mg/kg, po administered as single dose by LC-MS/MS analysis; type: ADME, organism-based; summary of the method: as §1
# [17] = Tmax in Sprague-Dawley rat hypothalamus at 10 mg/kg, po administered as single dose by LC-MS/MS analysis; type: ADME, organism-based; summary of the method: as §1
# Hypothalamus = experiment: Volume of distribution at steady state in Sprague-Dawley rat hypothalamus at 10 mg/kg, po administered as single dose by LC-MS/MS analysis; type: ADME, organism-based; conditions: in vivo; summary of the method: as §1
# [18] = Ratio of drug level in hypothalamus to serum in Sprague-Dawley rat at 10 mg/kg, po administered as single dose by LC-MS/MS analysis; type: ADME, organism-based; summary of the method: as §1
compound,measurement,setting,value
c1ccc(N2CCN(CCCN3CCN(c4ccccn4)CC3)CC2)nc1,EC50,LNCaP,15.6 µM
same,EC50,DU-145,> 80 µM
same,Activity,Rattus norvegicus [1],53.8%
same,Activity,Rattus norvegicus [2],Non-Toxic
same,Cmax,[3],520 ng/mL
same,half-life,[4],5.2 h
same,Cmax,[5],329 ng/mL
same,Tmax,[6],1 h
same,AUC(0-t),[7],900 ng·h/mL
same,half-life,[8],5.4 h
same,CL/F,[9],65 mL/min/kg
same,bioavailability,[10],35.4%
same,Cmax,[11],572 ng/g
same,Tmax,[12],4 h
same,half-life,[13],155 h
same,CL,[14],0.3 g/h/kg
same,Vdss,[15],3.6 g/kg
same,Kp,[16],11.8
same,Tmax,[17],1 h
same,Vdss,Hypothalamus,6.6 g/kg
same,Kp,[18],4.6

# — ChEMBL document CHEMBL4024713, “Novel aryl piperazines for alleviation of 'andropause' associated prostatic disorders and depression” (Eur J Med Chem, 2017)
